Data on one molecule can be found in ChEMBL document CHEMBL2407037, “Parvifloranines A and B, two 11-carbon alkaloids from Geijera parviflora” (J Nat Prod, 2013).

pEC50, pIC50: −log10 of the molar value. Activity calls are given as the source filed them. The calls are words filed in the database; no cut-off is given here.

In series [1] the test system is RAW264.7. Briefly: Selectivity index, ratio of EC50 for mouse RAW264.7 cells to IC50 for mouse RAW264.7 cells assessed as LPS-induced NO production. Type of series: functional. In short, it runs like this:
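Index is cytotoxicity EC50 in RAW 264.7 cells (24 h ATPlite) divided by the IC50 for inhibition of LPS-induced nitrite production in the same cells (Griess readout).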

Series [2] relates to Staphylococcus aureus. Nature of the series: Antibacterial activity against methicillin-sensitive Staphylococcus aureus. Format: functional, organism-based.
Series [3] relates to RAW264.7. Briefly: Inhibition of LPS-induced NO production in mouse RAW264.7 cells incubated 1 hr prior to LPS challenge measured after 20 hrs by Griess assay. Format: functional, cell-based. In short, it runs like this: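 RAW 264.7 cells seeded at 10^6 cells/mL and grown 20 h before compound (DMSO stock diluted 20-fold in medium). After 1 h pretreatment, LPS (10 μg/mL stock, 10 μL/well) added, then 20 h further incubation. Supernatant nitrite read by Griess reagent, 20 min at 23 °C, absorbance 550 nm, against 0–100 μM nitrite standards. Output expressed as % of solvent control; triplicate, mean and SD.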

Series [4] relates to RAW264.7. Nature of the series: Inhibition of LPS-induced TNF-alpha production in mouse RAW264.7 cells. Type of series: functional, cell-based.
The subject of a further series is NIH3T3. Nature of the series: Inhibition of A23187-induced prostaglandin E2 production in Swiss albino mouse 3T3 cells. Type of series: functional, cell-based.
The subject of another series is Escherichia coli. Nature of the series: Antibacterial activity against Escherichia coli. Format: functional, organism-based.
A further series concerns Pseudomonas aeruginosa. Nature of the series: Antibacterial activity against Pseudomonas aeruginosa. Type of series: functional, organism-based.
Series [5] is described as follows: Solubility of the compound. Format: physicochemical.
Series [6] deals with RAW264.7. Briefly: Cytotoxicity against mouse RAW264.7 cells after 24 hrs by ATPLite assay. Type of series: cell-based. The note with it: RAW264.7, 24 h. In short, it runs like this:
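RAW 264.7 cells in colour-free DMEM with 10% FBS, 2 mM L-glutamine, 1 mM pyruvate, penicillin/streptomycin; 30 000 cells/well, compounds from DMSO stocks diluted 20-fold in medium, six concentrations; 24 h at 37 °C, 5% CO2. Cellular ATP read by ATPlite luminescence after lysis and 10 min dark adaptation. Chlorambucil as positive control; triplicate; EC50 from curve fit.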
A general note: Cellular ATP, detected with luciferase, serves as a proxy for viable cell number.

Series [7] has as its system Staphylococcus epidermidis. Briefly: Antibacterial activity against Staphylococcus epidermidis. Type of series: functional, organism-based.
Series [8] deals with Staphylococcus aureus. Briefly: Antibacterial activity against methicillin-resistant Staphylococcus aureus. Type of series: functional, organism-based.

Turning to `C/C(=C\COc1ccc2ccc(=O)oc2c1)C1=C(CN2CCCC2C(=O)O)C(=O)C(C)(C)O1` (mixture of isomers), the “Selectivity Index” value in the series on RAW264.7 [1] was 3.2. Besides, the result (with Staphylococcus aureus [2]; with Escherichia coli; with Pseudomonas aeruginosa; in series [7]; in the series on Staphylococcus aureus [8]) was inactive. In the series with RAW264.7 [3], this molecule gave a negative logarithm of the IC50 (pIC50) of 4.63. The inhibition result with RAW264.7 [4] and with NIH3T3 was “inactive” each time. Besides, the solubility in series [5] amounted to 245 µg/mL. The molecule further had a negative-log EC50 (pEC50) in the series with RAW264.7 [6] of 4.13.

By pIC50 is commonly meant the IC50 on a negative log10 scale, so that one unit is a factor of ten. Lower therefore signals a large IC50. As usually defined, the solubility is the dissolved amount per volume that the medium holds. A low value points to a poorly soluble substance. Usually pEC50 stands for −log10 of the EC50, conventionally taken in molar units. A lower pEC50 goes with a large EC50.
